ChEMBL document CHEMBL4229344 (Eur J Med Chem, 2018)

Key:
[1] = molecular target: Serine/threonine-protein kinase TBK1 (Homo sapiens) (UniProt Q9UHD2); experiment: Binding affinity to wild-type human full length TBK1 (M1 to L729 residues) expressed in mammalian expression system assessed as residual binding level at 1 uM by Kinomescan method relative to control
Outline: (§1)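 Single-concentration KINOMEscan (DiscoverX) binding screen at 1 μM against a panel of 468 purified kinases and mutants. The read-out is binding relative to control.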

[2] = molecular target: Aurora kinase C (Homo sapiens) (UniProt Q9UQB9); experiment: Binding affinity to wild-type human full length AURKC (M1 to S275 residues) expressed in bacterial expression system assessed as residual binding level at 1 uM by Kinomescan method relative to control
Sequence of Aurora kinase C (Homo sapiens) (Q9UQB9 whole entry, the tested form may be a part): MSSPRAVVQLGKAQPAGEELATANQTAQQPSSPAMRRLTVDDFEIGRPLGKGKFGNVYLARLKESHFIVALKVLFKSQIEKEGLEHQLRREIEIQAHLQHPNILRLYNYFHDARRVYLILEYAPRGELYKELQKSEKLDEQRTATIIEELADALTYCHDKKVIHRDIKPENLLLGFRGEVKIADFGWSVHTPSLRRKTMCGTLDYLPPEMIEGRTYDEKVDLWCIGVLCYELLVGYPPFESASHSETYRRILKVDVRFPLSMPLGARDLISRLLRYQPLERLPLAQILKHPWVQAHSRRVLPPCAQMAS
Outline: (§2)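 Single-concentration (1 μM) competition-binding screen run by KINOMEscan against a panel of 468 purified kinases and mutants. The read-out is the relative binding activity of the test compound to each kinase.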

[3] = molecular target: Protein kinase C eta type (Homo sapiens) (UniProt P24723); experiment: Binding affinity to wild-type human partial length PRKCH (S324 to P683 residues) expressed in bacterial expression system assessed as residual binding level at 1 uM by Kinomescan method relative to control
Sequence of Protein kinase C eta type (Homo sapiens) (P24723 whole entry, the tested form may be a part): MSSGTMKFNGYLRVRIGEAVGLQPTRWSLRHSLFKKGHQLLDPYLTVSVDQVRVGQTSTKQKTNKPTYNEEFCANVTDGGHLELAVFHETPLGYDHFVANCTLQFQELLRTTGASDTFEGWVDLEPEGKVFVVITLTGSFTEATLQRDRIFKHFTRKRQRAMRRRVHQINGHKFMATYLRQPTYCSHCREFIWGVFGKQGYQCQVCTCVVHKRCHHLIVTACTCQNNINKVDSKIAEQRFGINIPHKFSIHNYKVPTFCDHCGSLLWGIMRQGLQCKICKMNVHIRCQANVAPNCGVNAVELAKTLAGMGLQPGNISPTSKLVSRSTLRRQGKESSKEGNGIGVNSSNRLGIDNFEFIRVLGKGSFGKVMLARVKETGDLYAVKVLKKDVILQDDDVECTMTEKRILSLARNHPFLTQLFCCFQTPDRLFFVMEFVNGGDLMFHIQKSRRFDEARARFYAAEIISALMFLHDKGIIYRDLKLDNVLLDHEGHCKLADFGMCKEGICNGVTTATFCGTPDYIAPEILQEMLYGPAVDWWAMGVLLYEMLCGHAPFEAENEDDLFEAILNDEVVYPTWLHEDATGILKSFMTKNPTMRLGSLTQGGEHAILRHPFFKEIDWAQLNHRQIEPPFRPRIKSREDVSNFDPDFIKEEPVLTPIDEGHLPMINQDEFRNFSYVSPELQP

[4] = molecular target: Leukocyte tyrosine kinase receptor (Homo sapiens) (UniProt P29376); experiment: Binding affinity to wild-type human partial length LTK (P422 to S744 residues) expressed in bacterial expression system assessed as residual binding level at 1 uM by Kinomescan method relative to control
Outline: (§3)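 Kinome-wide competition binding screen against a panel of 468 purified kinases/mutants, with the test compound at a single concentration of 1 μM. Read-out is the relative binding activity of each kinase in the presence of compound.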

[5] = molecular target: Calcium/calmodulin-dependent protein kinase type II subunit beta (Homo sapiens) (UniProt Q13554); experiment: Binding affinity to wild-type human partial length CAMK2B (M1 to Q380 residues) expressed in bacterial expression system assessed as residual binding level at 1 uM by Kinomescan method relative to control
Sequence of Calcium/calmodulin-dependent protein kinase type II subunit beta (Homo sapiens) (Q13554 whole entry, the tested form may be a part): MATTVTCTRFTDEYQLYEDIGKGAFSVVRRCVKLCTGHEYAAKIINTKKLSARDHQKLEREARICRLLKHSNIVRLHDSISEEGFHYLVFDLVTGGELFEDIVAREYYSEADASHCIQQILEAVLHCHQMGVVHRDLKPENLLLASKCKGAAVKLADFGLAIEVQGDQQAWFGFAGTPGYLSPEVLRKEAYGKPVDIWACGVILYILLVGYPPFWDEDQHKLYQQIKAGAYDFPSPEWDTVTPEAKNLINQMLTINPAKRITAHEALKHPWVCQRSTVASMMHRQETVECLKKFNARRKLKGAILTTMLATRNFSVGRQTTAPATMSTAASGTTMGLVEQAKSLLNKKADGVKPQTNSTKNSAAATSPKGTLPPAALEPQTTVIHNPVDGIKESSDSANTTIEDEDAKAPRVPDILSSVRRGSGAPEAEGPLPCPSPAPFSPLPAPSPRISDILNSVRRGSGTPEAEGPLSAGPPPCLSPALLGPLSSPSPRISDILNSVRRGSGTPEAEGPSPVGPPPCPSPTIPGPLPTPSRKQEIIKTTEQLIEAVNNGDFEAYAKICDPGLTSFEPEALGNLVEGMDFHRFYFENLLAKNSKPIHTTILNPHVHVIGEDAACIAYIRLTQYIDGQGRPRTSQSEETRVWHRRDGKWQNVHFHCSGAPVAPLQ

[6] = molecular target: Serine/threonine-protein kinase WNK3 (Homo sapiens) (UniProt Q9BYP7); experiment: Binding affinity to wild-type human partial length WNK3 (M1 to D434 residues) expressed in mammalian expression system assessed as residual binding level at 1 uM by Kinomescan method relative to control
Sequence of Serine/threonine-protein kinase WNK3 (Homo sapiens) (Q9BYP7 whole entry, the tested form may be a part): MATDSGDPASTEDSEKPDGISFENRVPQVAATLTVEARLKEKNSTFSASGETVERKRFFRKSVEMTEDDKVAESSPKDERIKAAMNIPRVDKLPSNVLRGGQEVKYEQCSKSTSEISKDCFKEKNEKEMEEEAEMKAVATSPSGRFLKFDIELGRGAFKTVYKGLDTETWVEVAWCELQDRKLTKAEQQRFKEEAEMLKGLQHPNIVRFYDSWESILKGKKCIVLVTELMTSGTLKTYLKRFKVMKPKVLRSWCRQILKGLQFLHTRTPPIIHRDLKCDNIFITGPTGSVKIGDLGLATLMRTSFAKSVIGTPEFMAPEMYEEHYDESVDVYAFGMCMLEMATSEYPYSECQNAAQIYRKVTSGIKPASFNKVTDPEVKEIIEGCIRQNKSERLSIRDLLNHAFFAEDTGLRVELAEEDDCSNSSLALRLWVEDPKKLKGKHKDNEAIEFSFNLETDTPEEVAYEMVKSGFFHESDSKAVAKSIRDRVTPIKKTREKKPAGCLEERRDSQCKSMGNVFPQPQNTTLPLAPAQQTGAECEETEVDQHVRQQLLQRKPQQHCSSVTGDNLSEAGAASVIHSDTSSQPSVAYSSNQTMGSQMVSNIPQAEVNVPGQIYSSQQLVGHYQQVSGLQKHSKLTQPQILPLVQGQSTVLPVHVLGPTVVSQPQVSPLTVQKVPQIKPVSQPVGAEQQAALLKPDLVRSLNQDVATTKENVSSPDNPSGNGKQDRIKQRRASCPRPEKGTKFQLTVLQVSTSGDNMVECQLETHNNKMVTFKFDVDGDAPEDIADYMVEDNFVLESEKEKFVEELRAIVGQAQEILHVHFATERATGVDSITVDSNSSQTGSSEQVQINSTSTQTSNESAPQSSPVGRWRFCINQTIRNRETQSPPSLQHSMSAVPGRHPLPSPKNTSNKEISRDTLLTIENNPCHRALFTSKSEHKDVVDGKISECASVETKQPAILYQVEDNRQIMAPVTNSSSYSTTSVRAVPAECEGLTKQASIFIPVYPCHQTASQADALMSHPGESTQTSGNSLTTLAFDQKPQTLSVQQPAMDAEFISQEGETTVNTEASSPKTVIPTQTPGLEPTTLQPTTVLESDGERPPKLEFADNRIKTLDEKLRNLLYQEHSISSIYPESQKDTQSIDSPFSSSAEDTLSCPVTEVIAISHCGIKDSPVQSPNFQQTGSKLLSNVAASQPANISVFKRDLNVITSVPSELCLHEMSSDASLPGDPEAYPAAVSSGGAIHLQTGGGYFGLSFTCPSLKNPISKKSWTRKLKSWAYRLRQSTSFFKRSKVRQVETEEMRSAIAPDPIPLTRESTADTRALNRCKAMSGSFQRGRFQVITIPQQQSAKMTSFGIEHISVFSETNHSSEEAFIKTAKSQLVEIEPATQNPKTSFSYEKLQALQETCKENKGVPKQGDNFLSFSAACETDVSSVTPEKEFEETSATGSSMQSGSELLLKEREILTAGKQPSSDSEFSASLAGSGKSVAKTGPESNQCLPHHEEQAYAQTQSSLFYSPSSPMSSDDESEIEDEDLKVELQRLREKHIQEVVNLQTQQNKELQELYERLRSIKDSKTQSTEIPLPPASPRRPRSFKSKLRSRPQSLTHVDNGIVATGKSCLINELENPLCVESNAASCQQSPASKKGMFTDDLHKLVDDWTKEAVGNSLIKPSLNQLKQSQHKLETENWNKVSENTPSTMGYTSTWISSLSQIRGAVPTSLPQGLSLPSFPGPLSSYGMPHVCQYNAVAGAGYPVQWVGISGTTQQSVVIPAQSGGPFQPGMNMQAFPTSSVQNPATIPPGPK

[7] = molecular target: Platelet-derived growth factor receptor beta (Homo sapiens, UniProt P09619); experiment: Inhibition of PDGFRbeta (unknown origin) using poly(4:1 Glu,Tyr) peptide as substrate preincubated for 1 hr followed by addition of ATP and measured after 30 mins by ADP-Glo bioluminescence assay
[8] = molecular target: Serine/threonine-protein kinase Nek6 (Homo sapiens) (UniProt Q9HC98); experiment: Binding affinity to wild-type human full length NEK6 (M8 to T313 residues) expressed in bacterial expression system assessed as residual binding level at 1 uM by Kinomescan method relative to control; outline: as §1
[9] = molecular target: Ribosomal protein S6 kinase alpha-6 (Homo sapiens) (UniProt Q9UK32); experiment: Binding affinity to wild-type human partial length C-terminal RSK4 kinase domain 2 (I401 to Y711 residues) expressed in bacterial expression system assessed as residual binding level at 1 uM by Kinomescan method relative to control
Sequence of Ribosomal protein S6 kinase alpha-6 (Homo sapiens) (Q9UK32 whole entry, the tested form may be a part): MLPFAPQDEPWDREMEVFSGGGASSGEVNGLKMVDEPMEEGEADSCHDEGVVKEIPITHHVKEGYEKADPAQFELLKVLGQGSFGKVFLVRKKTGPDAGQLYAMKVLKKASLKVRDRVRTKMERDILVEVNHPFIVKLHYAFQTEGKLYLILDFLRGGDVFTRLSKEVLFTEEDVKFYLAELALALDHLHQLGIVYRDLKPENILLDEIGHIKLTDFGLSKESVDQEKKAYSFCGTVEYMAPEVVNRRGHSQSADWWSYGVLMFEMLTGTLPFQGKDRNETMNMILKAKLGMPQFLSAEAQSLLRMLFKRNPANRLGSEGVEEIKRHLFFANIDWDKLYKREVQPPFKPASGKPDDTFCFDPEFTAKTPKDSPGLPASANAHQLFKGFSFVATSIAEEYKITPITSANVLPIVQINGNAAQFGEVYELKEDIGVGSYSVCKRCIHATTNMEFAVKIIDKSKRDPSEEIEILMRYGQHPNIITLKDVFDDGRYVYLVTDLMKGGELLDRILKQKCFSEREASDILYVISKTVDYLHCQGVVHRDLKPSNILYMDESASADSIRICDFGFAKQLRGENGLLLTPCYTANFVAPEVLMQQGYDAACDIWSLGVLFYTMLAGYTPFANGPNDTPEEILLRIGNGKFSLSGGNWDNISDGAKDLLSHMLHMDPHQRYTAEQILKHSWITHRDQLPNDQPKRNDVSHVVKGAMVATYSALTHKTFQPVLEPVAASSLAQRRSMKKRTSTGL

[10] = system: Mast/stem cell growth factor receptor Kit (Homo sapiens), P10721 [A829P]; experiment: Binding affinity to human partial length KIT A829P mutant (I571 to D952 residues) expressed in mammalian expression system assessed as residual binding level at 1 uM by Kinomescan method relative to control
Outline: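 Kinome-wide single-concentration binding screen (KINOMEscan) at 1 μM against a panel of 468 purified kinases and mutants. Read-out is relative binding of each kinase compared with control. Selectivity across the panel was summarised as an S(10) score.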

[11] = system: Tyrosine-protein kinase ABL1 (Homo sapiens), P00519 [F317I]; experiment: Binding affinity to human phosphorylated ABL1 F317I mutant (S229 to K512 residues) expressed in mammalian expression system assessed as residual binding level at 1 uM by Kinomescan method relative to control; outline: as §2
[12] = molecular target: Mitogen-activated protein kinase 13 (Homo sapiens) (UniProt O15264); experiment: Binding affinity to wild-type human full length p38-delta (M1 to L365 residues) expressed in bacterial expression system assessed as residual binding level at 1 uM by Kinomescan method relative to control
Sequence of Mitogen-activated protein kinase 13 (Homo sapiens) (O15264 whole entry, the tested form may be a part): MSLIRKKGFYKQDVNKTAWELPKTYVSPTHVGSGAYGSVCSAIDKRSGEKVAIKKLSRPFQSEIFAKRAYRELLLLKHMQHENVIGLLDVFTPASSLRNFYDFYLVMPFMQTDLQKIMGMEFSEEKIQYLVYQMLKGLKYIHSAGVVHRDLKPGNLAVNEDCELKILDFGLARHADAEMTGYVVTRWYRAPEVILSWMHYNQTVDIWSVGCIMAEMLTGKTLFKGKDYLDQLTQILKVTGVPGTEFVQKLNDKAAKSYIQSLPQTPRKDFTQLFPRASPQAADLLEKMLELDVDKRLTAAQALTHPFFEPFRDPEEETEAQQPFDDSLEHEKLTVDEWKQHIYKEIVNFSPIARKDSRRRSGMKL
Outline: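 KINOMEscan competition binding against 468 purified kinases/mutants, test compound at 1 µM; residual binding relative to control.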

[13] = system: Platelet-derived growth factor receptor alpha (Homo sapiens), P16234 [T674I]; experiment: Inhibition of TEL-fused PDGFRalpha T674I mutant (unknown origin) expressed in mouse BA/F3 cells assessed as growth inhibition after 72 hrs by CellTiter-Glo or CCK-8 assay; assay type: cell-based
[14] = molecular target: Tyrosine-protein kinase Blk (Homo sapiens) (UniProt P51451); experiment: Binding affinity to wild-type human partial length BLK (G211 to L503 residues) expressed in bacterial expression system assessed as residual binding level at 1 uM by Kinomescan method relative to control; outline: as §1
[15] = molecular target: Serine/threonine-protein kinase Chk2 (Homo sapiens) (UniProt O96017); experiment: Binding affinity to wild-type human partial length CHEK2 (S253 to E574 residues) expressed in bacterial expression system assessed as residual binding level at 1 uM by Kinomescan method relative to control
[16] = molecular target: 1-phosphatidylinositol 3-phosphate 5-kinase (Homo sapiens) (UniProt Q9Y2I7); experiment: Binding affinity to wild-type human partial length PIKFYVE (F1512 to C2098 residues) expressed in mammalian expression system assessed as residual binding level at 1 uM by Kinomescan method relative to control
Outline: (§4)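 KINOMEscan competition binding against a panel of 468 purified kinases/mutants, compound tested at 1 μM; readout is relative binding activity versus control.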

[17] = molecular target: Phosphorylase b kinase gamma catalytic chain, liver/testis isoform (Homo sapiens) (UniProt P15735); experiment: Binding affinity to wild-type human partial length PHKG2 (M1 to W300 residues) expressed in bacterial expression system assessed as residual binding level at 1 uM by Kinomescan method relative to control; outline: as §4
[18] = molecular target: Dual serine/threonine and tyrosine protein kinase (Homo sapiens) (UniProt Q6XUX3); experiment: Binding affinity to wild-type human full length RIPK5 (M1 to T929 residues) expressed in mammalian expression system assessed as residual binding level at 1 uM by Kinomescan method relative to control; outline: as §1
EOL1 = experiment: Antitumor activity against human EOL-1 cells engrafted in ip dosed NOD-SCID mouse assessed as increase in mouse survival administered 3 weeks post cell inoculation; assay type: functional, organism-based
Outline: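 Daily i.p. dosing started 3 weeks after inoculation at 7.5, 15 or 30 mg/kg/day. Mice monitored daily and euthanized when moribund or at hind-limb paralysis. Bone marrow cells, after red-cell lysis, stained with PE anti-HLA-ABC and counted by flow cytometry.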

[19] = molecular target: Cyclin-dependent kinase 19 (Homo sapiens) (UniProt Q9BWU1); experiment: Binding affinity to wild-type human partial length CDK11 (M1 to N360 residues) expressed in bacterial expression system assessed as residual binding level at 1 uM by Kinomescan method relative to control; outline: as §3
[20] = molecular target: Phosphatidylinositol 5-phosphate 4-kinase type-2 gamma (Homo sapiens) (UniProt Q8TBX8); experiment: Binding affinity to wild-type human partial length PIP5K2C (M1 to A421 residues) expressed in mammalian expression system assessed as residual binding level at 1 uM by Kinomescan method relative to control; outline: as §4
Sequence of Phosphatidylinositol 5-phosphate 4-kinase type-2 gamma (Homo sapiens) (Q8TBX8 whole entry, the tested form may be a part): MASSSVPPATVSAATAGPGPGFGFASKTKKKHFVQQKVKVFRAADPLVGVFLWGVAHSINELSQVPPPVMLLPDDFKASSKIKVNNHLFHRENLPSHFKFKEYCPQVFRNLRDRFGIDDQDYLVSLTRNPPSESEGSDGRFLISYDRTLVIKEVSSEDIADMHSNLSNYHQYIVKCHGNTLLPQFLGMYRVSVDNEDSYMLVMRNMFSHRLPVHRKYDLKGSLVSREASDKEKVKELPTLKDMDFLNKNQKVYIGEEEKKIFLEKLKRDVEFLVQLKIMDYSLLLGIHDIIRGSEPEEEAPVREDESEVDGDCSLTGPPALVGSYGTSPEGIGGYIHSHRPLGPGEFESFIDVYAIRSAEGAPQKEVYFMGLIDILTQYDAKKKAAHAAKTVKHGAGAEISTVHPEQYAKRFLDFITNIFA

## Cc1ccc(NC(=O)c2ccc(CN(CCN(C)C)C(=O)c3cccnc3)cc2)cc1Nc1nccc(-c2cccnc2)n1
[1]
  Activity: 86%
[2]
  Activity: 97%
[3]
  Activity: 86%
[4]
  Activity: 87%
[5]
  Activity: 99%
[6]
  Activity: 100%
[7]
  IC50: 6.11 µM
[8]
  Activity: 90%
[9]
  Activity: 100%
[10]
  Activity: 81%
[11]
  Activity: 74%
[12]
  Activity: 79%
[13]
  GI50: > 10 µM
[14]
  Activity: 95%
[15]
  Activity: 95%
[16]
  Activity: 91%
[17]
  Activity: 89%
[18]
  Activity: 81%
EOL1
  Activity: Dose-dependent effect
[19]
  Activity: 82%
[20]
  Activity: 37%
